In ChEMBL document CHEMBL5096209, “Structure-Activity Studies of 3,9-Diazaspiro[5.5]undecane-Based γ-Aminobutyric Acid Type A Receptor Antagonists with Immunomodulatory Effect” (J Med Chem, 2021):

Experiments:
[1] = target: GABA-A receptor; anion channel; test: Displacement of [3H]-muscimol from rat brain cortex GABAA receptor assessed as inhibition constant incubated for 1 hr by top-counter microplate scintillation counter method; assay type: cell membranes, Membrane
[2] = target: T1, GABA-A receptor; alpha-1/beta-2/gamma-2 (Homo sapiens, UniProt P14867+P18507+P47870); test: Antagonist activity at human alpha1beta2gamma2 GABAA receptor expressed in HEK by FMP assay; assay type: cell-based
T1 sequence (P14867 whole entry): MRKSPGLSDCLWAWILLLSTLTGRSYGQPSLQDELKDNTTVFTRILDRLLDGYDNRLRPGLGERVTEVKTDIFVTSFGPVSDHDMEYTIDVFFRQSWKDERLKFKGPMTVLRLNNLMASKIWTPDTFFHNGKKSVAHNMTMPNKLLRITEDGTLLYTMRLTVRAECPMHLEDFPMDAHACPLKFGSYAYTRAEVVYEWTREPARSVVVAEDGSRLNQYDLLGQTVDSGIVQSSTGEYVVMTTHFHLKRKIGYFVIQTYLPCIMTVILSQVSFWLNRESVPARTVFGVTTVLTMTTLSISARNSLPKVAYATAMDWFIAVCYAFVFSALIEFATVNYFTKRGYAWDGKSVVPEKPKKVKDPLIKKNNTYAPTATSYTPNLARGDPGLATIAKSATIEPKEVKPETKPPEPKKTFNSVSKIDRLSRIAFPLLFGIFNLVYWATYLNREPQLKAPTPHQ
T1 sequence (P47870 whole entry): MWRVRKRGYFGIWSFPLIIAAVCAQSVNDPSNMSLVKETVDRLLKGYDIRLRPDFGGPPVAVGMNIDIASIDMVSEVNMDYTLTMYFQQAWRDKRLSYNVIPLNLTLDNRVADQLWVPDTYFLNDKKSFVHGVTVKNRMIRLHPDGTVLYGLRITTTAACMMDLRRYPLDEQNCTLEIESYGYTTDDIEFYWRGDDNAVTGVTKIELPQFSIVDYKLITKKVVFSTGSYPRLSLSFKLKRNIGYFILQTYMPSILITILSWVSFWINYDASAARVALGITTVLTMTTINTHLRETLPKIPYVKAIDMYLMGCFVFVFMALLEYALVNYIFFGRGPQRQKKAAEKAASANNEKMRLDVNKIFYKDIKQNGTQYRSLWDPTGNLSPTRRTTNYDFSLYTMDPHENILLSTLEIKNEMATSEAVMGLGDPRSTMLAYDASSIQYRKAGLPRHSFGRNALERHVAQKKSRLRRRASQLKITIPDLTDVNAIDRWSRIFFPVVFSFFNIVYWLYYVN
T1 sequence (P18507 whole entry): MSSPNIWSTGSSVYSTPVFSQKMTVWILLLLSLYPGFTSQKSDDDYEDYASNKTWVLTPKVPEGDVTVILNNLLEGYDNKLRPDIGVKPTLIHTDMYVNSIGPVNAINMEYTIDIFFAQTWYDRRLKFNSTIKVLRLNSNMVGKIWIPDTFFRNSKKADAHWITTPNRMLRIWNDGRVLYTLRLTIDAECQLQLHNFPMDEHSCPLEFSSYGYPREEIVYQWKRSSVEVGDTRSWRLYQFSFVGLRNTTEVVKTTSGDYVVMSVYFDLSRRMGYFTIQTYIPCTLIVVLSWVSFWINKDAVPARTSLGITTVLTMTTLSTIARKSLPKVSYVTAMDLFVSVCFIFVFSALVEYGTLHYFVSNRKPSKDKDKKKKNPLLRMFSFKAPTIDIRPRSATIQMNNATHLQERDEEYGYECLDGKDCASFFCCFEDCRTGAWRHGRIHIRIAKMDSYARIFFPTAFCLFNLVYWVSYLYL
Method in brief: (§1)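 Human αβγ2 receptors in HEK293 cells: α1β2γ2 stably expressed, other αβγ2 subtypes transiently transfected into HEK293 Flp-In background cells (α:β:γ 1:1:2). FLIPR membrane potential assay with ΔRFU baseline to peak/plateau and GABA EC80 as agonist. IC50 from a four-parameter fit, at least three independent experiments.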

[3] = target: T2, Gamma-aminobutyric acid receptor subunit alpha-5/beta-2/gamma-2 (Homo sapiens, UniProt P18507+P31644+P47870); test: Antagonist activity at human alpha5beta2gamma2 GABAA receptor expressed in HEK cells by FMP assay; assay type: cell-based; method in brief: as §1
T2 sequence (P47870 whole entry): T1 sequence (P47870 whole entry)
T2 sequence (P18507 whole entry): T1 sequence (P18507 whole entry)
T2 sequence (P31644 whole entry): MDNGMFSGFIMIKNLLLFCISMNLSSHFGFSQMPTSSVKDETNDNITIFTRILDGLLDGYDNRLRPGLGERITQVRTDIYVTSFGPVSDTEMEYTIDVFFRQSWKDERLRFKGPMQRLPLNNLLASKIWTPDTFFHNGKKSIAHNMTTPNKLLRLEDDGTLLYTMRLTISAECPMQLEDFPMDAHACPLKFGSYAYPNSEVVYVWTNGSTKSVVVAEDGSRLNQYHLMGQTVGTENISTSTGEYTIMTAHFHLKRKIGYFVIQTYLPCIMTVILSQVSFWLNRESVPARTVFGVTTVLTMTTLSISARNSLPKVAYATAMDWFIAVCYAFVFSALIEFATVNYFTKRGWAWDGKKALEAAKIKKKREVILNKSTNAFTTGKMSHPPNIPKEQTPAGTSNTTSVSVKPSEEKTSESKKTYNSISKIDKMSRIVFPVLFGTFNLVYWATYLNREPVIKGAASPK

[4] = target: T3, GABA A receptor alpha-3/beta-2/gamma-2 (Homo sapiens, UniProt P18507+P34903+P47870); test: Antagonist activity at human alpha3beta2gamma2 GABAA receptor expressed in HEKcells by FMP assay; assay type: cell-based, HEK; method in brief: as §1
T3 sequence (P47870 whole entry): T1 sequence (P47870 whole entry)
T3 sequence (P18507 whole entry): T1 sequence (P18507 whole entry)
T3 sequence (P34903 whole entry): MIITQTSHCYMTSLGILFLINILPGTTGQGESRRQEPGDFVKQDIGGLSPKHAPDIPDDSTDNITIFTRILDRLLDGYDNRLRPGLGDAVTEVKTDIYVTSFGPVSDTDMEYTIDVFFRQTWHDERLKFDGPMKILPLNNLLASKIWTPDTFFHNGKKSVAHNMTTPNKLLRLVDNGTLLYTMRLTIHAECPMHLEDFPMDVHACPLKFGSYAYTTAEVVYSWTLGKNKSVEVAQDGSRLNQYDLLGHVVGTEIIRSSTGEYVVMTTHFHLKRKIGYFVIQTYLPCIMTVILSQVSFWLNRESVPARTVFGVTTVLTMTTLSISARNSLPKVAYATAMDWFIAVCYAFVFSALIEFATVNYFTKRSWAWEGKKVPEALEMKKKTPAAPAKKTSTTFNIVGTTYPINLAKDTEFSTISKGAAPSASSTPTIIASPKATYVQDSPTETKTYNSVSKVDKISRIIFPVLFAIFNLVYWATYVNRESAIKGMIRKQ

[5] = target: T3, GABA A receptor alpha-3/beta-2/gamma-2; test: Antagonist activity at human alpha3beta2gamma2 GABAA receptor expressed in HEK293 cells by FMP assay; assay type: cell-based; method in brief: as §1
[6] = tested on: GABAA receptor α4β2δ (human); test: Antagonist activity at human alpha4beta2delta GABAA receptor expressed in HEK293 Flp-In cells by FMP assay
[7] = Homo sapiens, Flp-In-293, read-out: pIC50 (converted)

## O=C(Nc1cccc(C(=O)N2CCC3(CCNCC3)CC2)c1)c1cccs1
[1]
  Ki: 0.02 µM
[2]
  IC50: 0.79 µM
[2]; read-out: pIC50 (converted)
  IC50: 0.794 µM
[3]
  IC50: 0.051 µM
[3]; read-out: pIC50 (converted)
  IC50: 0.0513 µM
[4]
  IC50: 0.079 µM
[4]; read-out: pIC50 (converted)
  IC50: 0.0794 µM

## Cc1cccc(C(=O)N2CCC3(CCNCC3)CC2)c1
[5]
  IC50: 0.56 µM
[5]; read-out: pIC50 (converted)
  IC50: 0.501 µM
[6]; [7]
  IC50: 0.251 µM
[6]; flp-in-293
  IC50: 0.25 µM

## CC(=O)Nc1cccc(C(=O)N2CCC3(CCNCC3)CC2)c1
[1]
  Ki: 0.56 µM
[2]
  IC50: 4.96 µM
[2]; read-out: pIC50 (converted)
  IC50: 5.01 µM
[3]
  IC50: 0.59 µM
[3]; read-out: pIC50 (converted)
  IC50: 0.589 µM
[4]
  IC50: 0.29 µM
[4]; read-out: pIC50 (converted)
  IC50: 0.288 µM

## Cc1ccc(C(=O)N2CCC3(CCNCC3)CC2)cc1
[5]
  IC50: 3.57 µM
[5]; read-out: pIC50 (converted)
  IC50: 3.24 µM
[6]; [7]
  IC50: 2.14 µM
[6]; flp-in-293
  IC50: 2.15 µM
